Assay results taken from ChEMBL document CHEMBL1154682, “Discovery of novel benzoxazinones as potent and orally active long chain fatty acid elongase 6 inhibitors” (J Med Chem, 2009).
pIC50: −log10 of the molar value. Each block holds one compound with its values, some of them ahead of it. Activity calls are given as the source filed them. The calls are words filed in the database; no cut-off is given here.

Tests used:
[1] = molecular target: T1, Very long chain fatty acid elongase 6 (Homo sapiens, UniProt Q9H5J4); experiment: Inhibition of human ELOVL6 expressed in Pichia pastoris using palmitoyl-CoA by long chain fatty acyl-CoA elongation assay
T1 sequence (Q9H5J4 whole entry): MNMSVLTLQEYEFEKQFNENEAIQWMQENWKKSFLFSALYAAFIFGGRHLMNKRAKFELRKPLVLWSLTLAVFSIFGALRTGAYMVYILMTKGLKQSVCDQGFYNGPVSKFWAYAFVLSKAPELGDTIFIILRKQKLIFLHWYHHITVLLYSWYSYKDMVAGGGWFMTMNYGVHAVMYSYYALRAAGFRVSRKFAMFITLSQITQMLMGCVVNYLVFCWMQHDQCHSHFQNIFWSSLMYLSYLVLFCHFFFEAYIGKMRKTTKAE
Summary of the method: (§1)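 Microsomes (3 μg) from Pichia pastoris SMD1168 expressing FLAG-tagged human or mouse ELOVL6 were incubated 1 h at 37 °C in 100 mM potassium phosphate pH 6.5 with 40 μM palmitoyl-CoA, 20 μM malonyl-CoA plus [14C]-malonyl-CoA, 500 μM NADPH, 200 μM BSA and 1 μM rotenone. DMSO was 1.0% final. After HCl hydrolysis, filter-retained 14C was counted. IC50 came from nonlinear regression on % of control.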

[2] = molecular target: T2, Very long chain fatty acid elongase 6 (Mus musculus, UniProt Q920L5); experiment: Inhibition of ELOVL6 in mouse H2.35 cells assessed as elongation index; type: cell-based
T2 sequence (Q920L5 whole entry): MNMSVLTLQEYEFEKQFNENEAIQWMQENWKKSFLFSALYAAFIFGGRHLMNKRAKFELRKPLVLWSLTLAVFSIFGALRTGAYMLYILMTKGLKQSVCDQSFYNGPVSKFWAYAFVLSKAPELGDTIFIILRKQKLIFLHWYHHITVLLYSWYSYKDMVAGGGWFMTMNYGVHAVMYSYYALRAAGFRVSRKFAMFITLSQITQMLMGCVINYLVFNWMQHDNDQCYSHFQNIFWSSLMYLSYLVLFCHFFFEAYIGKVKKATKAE
Summary of the method: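 Subconfluent mouse hepatoma H2.35 cells were kept at 33 °C in DMEM with 200 nM dexamethasone and 4% FBS. Lipids were hydrolysed in NaOH at 70 °C, and fatty acids extracted and quantified by radio-HPLC. Elongation index = (C18:0 + C18:1) / (C16:0 + C16:1).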

[3] = molecular target: T2, Very long chain fatty acid elongase 6; experiment: Inhibition of mouse ELOVL6 expressed in Pichia pastoris using palmitoyl-CoA by long chain fatty acyl-CoA elongation assay; summary of the method: as §1
[4] = molecular target: T3, Very long chain fatty acid elongase 3 (Homo sapiens, UniProt Q9HB03); experiment: Inhibition of human ELOVL3
T3 sequence (Q9HB03 whole entry): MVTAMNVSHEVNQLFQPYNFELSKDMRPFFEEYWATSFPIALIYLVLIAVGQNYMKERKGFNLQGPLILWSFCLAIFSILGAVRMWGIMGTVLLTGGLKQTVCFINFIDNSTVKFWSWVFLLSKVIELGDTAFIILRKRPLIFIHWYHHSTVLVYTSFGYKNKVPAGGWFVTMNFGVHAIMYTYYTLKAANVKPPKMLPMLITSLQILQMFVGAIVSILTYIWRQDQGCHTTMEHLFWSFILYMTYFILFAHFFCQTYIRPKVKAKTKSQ
Summary of the method: (§2)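 Microsomes were prepared from Pichia pastoris SMD1168 expressing FLAG-tagged human or mouse ELOVL. Incubation ran 1 h at 37 °C in 100 mM potassium phosphate pH 6.5 with 200 μM BSA, 500 μM NADPH, 1 μM rotenone, 20 μM malonyl-CoA plus [14C]-malonyl-CoA, and acyl-CoA: ELOVL1 and ELOVL3, 10 μM stearoyl-CoA; ELOVL2, 10 μM arachidonoyl-CoA; ELOVL5, 40 μM arachidonoyl-CoA. DMSO was 1.0% final. Products were acid-hydrolysed and filter-bound radioactivity counted.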

[5] = Unbound fraction in C57BL/6N mouse plasma; type: ADME, cell-free
Summary of the method: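 Equilibrium dialysis was run with C57BL/6N mouse plasma adjusted to pH 7.4 and spiked with 1 μM compound, dialysed against PBS for 6 h at 37 °C. Both sides were analysed by LC-MS/MS. Unbound fraction = Cf/Cp × 100. Mean of n = 3.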

[6] = Plasma clearance in Sprague-Dawley rat at 1 mg/kg, iv and 3 mg/kg, po; type: ADME, organism-based
Summary of the method: (§3)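 Male SD rats, single dose: iv 1 mg/kg in PEG400/EtOH/H2O 50/10/40 or oral gavage 3 mg/kg in 0.5% methylcellulose suspension. Plasma was sampled at multiple time points up to 24 h, deproteinized with ethanol containing internal standard, and assayed. Values are means of n = 3 animals. Bioavailability was taken from AUC0-∞ after iv versus po.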

[7] = Cmax in Sprague-Dawley rat at 1 mg/kg, iv and 3 mg/kg, po; type: ADME, organism-based; details: in vivo; summary of the method: as §3
[8] = molecular target: T4, Very long chain fatty acid elongase 1 (Homo sapiens, UniProt Q9BW60); experiment: Inhibition of human ELOVL1; summary of the method: as §2
T4 sequence (Q9BW60 whole entry): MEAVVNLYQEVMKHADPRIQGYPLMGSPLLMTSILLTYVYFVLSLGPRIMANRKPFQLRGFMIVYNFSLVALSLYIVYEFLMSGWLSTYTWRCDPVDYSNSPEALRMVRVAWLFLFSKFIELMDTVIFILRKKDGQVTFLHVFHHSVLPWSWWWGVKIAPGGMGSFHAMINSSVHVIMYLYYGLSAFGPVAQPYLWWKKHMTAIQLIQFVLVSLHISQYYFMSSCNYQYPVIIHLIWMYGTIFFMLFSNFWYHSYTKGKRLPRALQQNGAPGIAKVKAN

[9] = Plasma concentration in C57BL/6J mouse at 30 mg/kg, po after 4 hrs; type: ADME, organism-based; design: dose 30 mg/kg, route oral; details: read-out: Concentration_plasma
Summary of the method: (§4)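 Male C57BL/6J mice were given a single oral gavage of 30 mg/kg in 0.5% methylcellulose suspension. Plasma was sampled at 2, 4, 8 and 24 h, deproteinized with ethanol containing internal standard, and assayed. Values are means of n = 3 animals.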

Mus musculus [10] = experiment: Reduction of elongation index of liver lipids in C57BL/6J mouse at 1 mg/kg, po; type: functional, organism-based; design: dose 1 mg/kg
Summary of the method: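 Male C57BL/6J mice were dosed orally in 0.5% methylcellulose. [1-14C]palmitic acid, 10 μCi/body, was given intraperitoneally 1 h later. Liver was taken 2 h after dosing and saponified in KOH/ethanol at 70 °C. Labelled fatty acids were quantified by radio-HPLC, with elongation index C18/C16 expressed as % of control. Four mice per treatment.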

[11] = Plasma concentration in C57BL/6J mouse at 30 mg/kg, po after 8 hrs; type: ADME, organism-based; design: dose 30 mg/kg, route oral; details: read-out: Concentration_plasma; summary of the method: as §4
[12] = Plasma concentration in C57BL/6J mouse at 30 mg/kg, po after 2 hrs; type: ADME, organism-based; design: dose 30 mg/kg, route oral; details: read-out: Concentration_plasma; summary of the method: as §4
[13] = Half life in Sprague-Dawley rat at 1 mg/kg, iv; type: ADME, organism-based; design: dose 1 mg/kg, route intravenous; details: in vivo; summary of the method: as §3
[14] = molecular target: T5, Very long chain fatty acid elongase 5 (Homo sapiens, UniProt Q9NYP7); experiment: Inhibition of human ELOVL5; summary of the method: as §2
T5 sequence (Q9NYP7 whole entry): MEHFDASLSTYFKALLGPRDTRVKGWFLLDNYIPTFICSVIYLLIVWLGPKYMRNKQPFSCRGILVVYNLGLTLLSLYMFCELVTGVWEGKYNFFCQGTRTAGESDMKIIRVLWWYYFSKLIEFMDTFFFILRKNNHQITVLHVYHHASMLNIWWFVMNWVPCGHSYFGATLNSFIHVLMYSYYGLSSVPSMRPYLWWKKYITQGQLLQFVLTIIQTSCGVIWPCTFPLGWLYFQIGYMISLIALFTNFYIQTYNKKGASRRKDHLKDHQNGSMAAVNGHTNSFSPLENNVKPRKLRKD

[15] = Volume of distribution at steady state in Sprague-Dawley rat at 1 mg/kg, iv; type: ADME, organism-based; design: dose 1 mg/kg, route intravenous; details: in vivo, read-out: Vdss; summary of the method: as §3
Mus musculus [16] = experiment: Reduction of elongation index of total fatty acids in C57BL/6J mouse plasma at 30 mg/kg, po twice daily for 3 days; type: functional, organism-based; design: dose 30 mg/kg
Summary of the method: (§5)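 Male C57BL/6J mice received 30 mg/kg orally twice daily for 3 days. Liver and plasma were hydrolysed in NaOH/ethanol with C17:0 internal standard. Fatty acids were derivatized with 2-nitrophenylhydrazine and measured by HPLC-UV at 400 nm. Elongation index (C18/C16) was expressed as % of vehicle control. Six mice per group.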

Mus musculus [17] = experiment: Reduction of elongation index of total fatty acids in C57BL/6J mouse liver at 30 mg/kg, po twice daily for 3 days; type: functional, organism-based; design: dose 30 mg/kg; summary of the method: as §5
[18] = Plasma concentration in C57BL/6J mouse at 30 mg/kg, po twice daily after 3 days; type: ADME, organism-based; design: dose 30 mg/kg, route oral
[19] = Oral bioavailability in Sprague-Dawley rat at 3 mg/kg; type: ADME, organism-based; details: in vivo; summary of the method: as §3
[20] = Plasma concentration in C57BL/6J mouse at 10 mg/kg, po after 2 hrs; type: ADME, organism-based; design: dose 10 mg/kg, route oral
Summary of the method: (§6)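 Male C57BL/6J mice were given a single oral gavage of 10 mg/kg in 0.5% methylcellulose suspension. Abdominal-vein blood and liver were taken 2 h after dosing. Liver was homogenized in PBS pH 7.4. Plasma and homogenate were deproteinized with ethanol containing internal standard before analysis.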

[21] = molecular target: T6, Very long chain fatty acid elongase 2 (Homo sapiens, UniProt Q9NXB9); experiment: Inhibition of human ELOVL2; summary of the method: as §2
T6 sequence (Q9NXB9 whole entry): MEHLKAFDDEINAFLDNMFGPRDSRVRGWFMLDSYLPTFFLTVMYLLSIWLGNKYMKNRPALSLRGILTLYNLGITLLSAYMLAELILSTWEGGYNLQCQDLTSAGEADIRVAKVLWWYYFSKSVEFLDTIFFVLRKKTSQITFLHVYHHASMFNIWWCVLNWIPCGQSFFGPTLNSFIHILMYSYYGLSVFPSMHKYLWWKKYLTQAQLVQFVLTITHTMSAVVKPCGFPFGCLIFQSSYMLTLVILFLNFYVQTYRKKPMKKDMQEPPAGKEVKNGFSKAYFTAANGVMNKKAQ

[22] = AUC (0 to infinity) in Sprague-Dawley rat at 1 mg/kg, iv and 3 mg/kg, po; type: ADME, organism-based; details: plasma; summary of the method: as §3
[23] = Drug level in C57BL/6J mouse liver at 10 mg/kg, po after 2 hrs; type: ADME, organism-based; design: dose 10 mg/kg, route oral; details: read-out: Drug uptake; summary of the method: as §6
[24] = molecular target: T7, Very long chain fatty acid elongase 3 (Mus musculus, UniProt O35949); experiment: Inhibition of mouse ELOVL3; summary of the method: as §2
T7 sequence (O35949 whole entry): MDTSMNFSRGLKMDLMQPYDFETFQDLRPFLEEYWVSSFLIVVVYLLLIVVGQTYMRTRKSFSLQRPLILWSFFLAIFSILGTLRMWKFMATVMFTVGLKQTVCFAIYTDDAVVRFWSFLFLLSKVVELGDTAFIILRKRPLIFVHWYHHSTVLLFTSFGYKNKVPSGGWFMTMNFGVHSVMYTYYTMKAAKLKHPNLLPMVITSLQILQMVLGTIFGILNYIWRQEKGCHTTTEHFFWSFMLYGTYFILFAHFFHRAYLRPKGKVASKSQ

[25] = Plasma concentration in C57BL/6J mouse at 1 mg/kg, po after 2 hrs; type: ADME, organism-based; design: dose 1 mg/kg, route oral

SMILES: O=C1Nc2ccc(-c3cn[nH]c3)cc2C(CNC(=O)c2ccc(F)cc2)(C(F)(F)F)O1 (single isomer, unassigned; (+))
pIC50 [2]: 7.30
pIC50 [3]: 7.70

SMILES: O=C1Nc2ccc(-c3ccn[nH]3)cc2[C@](CNC(=O)c2ccc(F)cc2)(C(F)(F)F)O1
pIC50 [4]: 6.89
fraction unbound [5]: 0.107
clearance [6]: 11 mL/min/kg
Cmax [7]: 2400 nM
pIC50 [8]: 5.15
pIC50 [2]: 8.44
concentration at 4 h [9]: 3700 nM
Activity (Mus musculus [10]): Active
concentration at 8 h [11]: 700 nM
concentration at 2 h [12]: 11700 nM
half-life [13]: 1.9 h
pIC50 [14]: < 5.00
Vd [15]: 0.7 L/kg
Activity (Mus musculus [16]): inactive
Activity (Mus musculus [17]): Active
concentration at 72 h [18]: > 540 nM
bioavailability [19]: 30%
concentration at 2 h [20]: 660 nM
pIC50 [3]: 7.85
pIC50 [21]: < 5.00
AUC(0-inf) [22]: 4.69 µM·h
concentration at 2 h [23]: 12500 nM
pIC50 [24]: 7.72
concentration at 2 h [25]: 540 nM

SMILES: O=C(Nc1ccc(F)cc1)OCC1(c2ccccc2)OC(=O)Nc2ccc(Cl)cc21 (stereo unspecified)
pIC50 [1]: < 5.00

SMILES: CCC1(COC(=O)Nc2ccc(F)cc2)OC(=O)Nc2ccc(Cl)cc21 (stereo unspecified)
pIC50 [1]: 5.65

SMILES: CS(=O)(=O)c1ccc(C(=O)NCC2(C(F)(F)F)OC(=O)Nc3ccc(Cl)cc32)cc1 (stereo unspecified)
pIC50 [1]: < 5.00

Continued, values first:

pIC50 [1]: < 5.00
SMILES: O=C1Nc2ccc(Cl)cc2C(CNC(=O)c2ccc(-c3ccccc3)cc2)(C(F)(F)F)O1 (stereo unspecified)

fraction unbound [5]: 0.053
SMILES: O=C1Nc2ccc(Cl)cc2C(CNC(=O)c2ccc(F)cc2)(C(F)(F)F)O1 (stereo unspecified)
